Laboratory results: ChEMBL document CHEMBL4007399, “Discovery and Synthesis of a Phosphoramidate Prodrug of a Pyrrolo[2,1-f][triazin-4-amino] Adenine C-Nucleoside (GS-5734) for the Treatment of Ebola and Emerging Viruses” (J Med Chem, 2017)

Key:
[1] = Inhibition of Respiratory syncytial virus A2 RNA-dependent-RNA polymerase assessed as reduction in RNP transcriptional activity after 90 mins in presence of [gamma-32P]ATP by agarose gel based phosphorimaging assay; design: species or system Human respiratory syncytial virus A2
[2] = Inhibition of Hepatitis C virus genotype 1b NS5B RNA-dependent-RNA polymerase preincubated for 5 mins followed by [alpha-33P]GTP addition measured after 90 mins by phosphorimaging assay; design: species or system Hepatitis C virus subtype 1b
[3] = biological target: T1, DNA-directed RNA polymerase, mitochondrial (Homo sapiens, UniProt O00411); experiment: Inhibition of human mitochondrial RNA polymerase after 30 mins in presence of [33P]GTP
[4] = Inhibition of RNA polymerase 2 in human HeLa cells preincubated for 5 mins with […] as substrate followed by addition of cell extract measured after 1 hr by SDS-PAGE method
[5] = biological target: T2, DNA polymerase alpha catalytic subunit (Homo sapiens, UniProt P09884); experiment: Inhibition of recombinant human DNA polymerase alpha preincubated with enzyme followed by addition of dATP/dGTP/TTP as substrate in presence of […] by phosphorimaging assay
T2 sequence (P09884 whole entry): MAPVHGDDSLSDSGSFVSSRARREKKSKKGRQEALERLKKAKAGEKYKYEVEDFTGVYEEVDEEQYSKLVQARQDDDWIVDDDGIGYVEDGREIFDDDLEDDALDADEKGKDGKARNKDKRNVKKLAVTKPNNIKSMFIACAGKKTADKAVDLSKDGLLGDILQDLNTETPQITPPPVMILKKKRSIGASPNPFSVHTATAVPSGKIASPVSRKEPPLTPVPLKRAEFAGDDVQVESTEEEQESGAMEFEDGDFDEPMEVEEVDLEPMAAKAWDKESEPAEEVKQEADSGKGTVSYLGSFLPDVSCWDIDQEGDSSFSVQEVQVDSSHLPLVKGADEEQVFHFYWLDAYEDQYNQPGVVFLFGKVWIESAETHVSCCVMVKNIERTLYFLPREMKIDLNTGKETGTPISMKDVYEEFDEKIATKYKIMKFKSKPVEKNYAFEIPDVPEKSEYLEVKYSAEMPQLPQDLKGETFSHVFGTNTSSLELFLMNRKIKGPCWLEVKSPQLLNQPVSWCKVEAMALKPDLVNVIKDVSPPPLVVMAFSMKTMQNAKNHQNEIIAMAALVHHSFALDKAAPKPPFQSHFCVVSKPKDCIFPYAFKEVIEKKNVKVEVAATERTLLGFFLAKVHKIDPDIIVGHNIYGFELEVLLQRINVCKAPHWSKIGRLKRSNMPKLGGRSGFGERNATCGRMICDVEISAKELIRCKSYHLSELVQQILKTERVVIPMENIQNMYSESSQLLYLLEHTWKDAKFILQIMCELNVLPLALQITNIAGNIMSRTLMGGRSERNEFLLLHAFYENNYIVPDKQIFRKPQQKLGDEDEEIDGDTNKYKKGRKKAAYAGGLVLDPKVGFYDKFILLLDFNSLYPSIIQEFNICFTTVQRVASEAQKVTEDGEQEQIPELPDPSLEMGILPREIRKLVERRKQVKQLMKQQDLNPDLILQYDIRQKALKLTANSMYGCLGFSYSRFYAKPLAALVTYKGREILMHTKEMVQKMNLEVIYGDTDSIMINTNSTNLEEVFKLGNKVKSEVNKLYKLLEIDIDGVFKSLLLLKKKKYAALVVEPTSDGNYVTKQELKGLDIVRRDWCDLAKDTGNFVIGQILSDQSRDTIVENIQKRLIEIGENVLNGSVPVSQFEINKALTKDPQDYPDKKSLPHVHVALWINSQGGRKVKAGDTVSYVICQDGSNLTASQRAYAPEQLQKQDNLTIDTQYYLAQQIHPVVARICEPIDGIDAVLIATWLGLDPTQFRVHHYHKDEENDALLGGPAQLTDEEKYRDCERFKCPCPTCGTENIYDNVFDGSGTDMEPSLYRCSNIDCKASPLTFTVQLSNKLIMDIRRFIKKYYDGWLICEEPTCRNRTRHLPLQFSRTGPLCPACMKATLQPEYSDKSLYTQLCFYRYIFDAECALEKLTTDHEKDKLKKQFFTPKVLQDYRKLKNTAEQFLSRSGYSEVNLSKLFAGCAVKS

DNA polymerase beta = DNA polymerase beta (Homo sapiens, UniProt P06746); experiment: Inhibition of recombinant human DNA polymerase beta preincubated with enzyme followed by addition of dATP/dGTP/TTP as substrate in presence of […] by phosphorimaging assay
[6] = Inhibition of recombinant human DNA polymerase gamma preincubated with enzyme followed by addition of dATP/dGTP/TTP as substrate in presence of […] by phosphorimaging assay
[7] = biological target: T1, DNA-directed RNA polymerase, mitochondrial; experiment: Inhibition of human mitochondrial RNA polymerase assessed as single nucleotide incorporation rate in presence of 5'-[32P]-R12/D18 as primer/template by PAGE based phosphorimaging assay; design: scale not given: the % may be the effect or the level left
[8] = Inhibition of recombinant human DNA polymerase gamma assessed as single nucleotide incorporation rate after 5 to 90 mins in presence of [32P]-D19/D36 as primer/template by PAGE based phosphorimaging assay; design: scale not given: the % may be the effect or the level left
PBMC [9] = experiment: Drug level in rhesus monkey PBMC treated with (S)-2-Ethylbutyl 2-(((S)-(((2R,3S,4R,5R)-5-(4-Aminopyrrolo-[2,1-f][1,2,4]triazin-7-yl)-5-cyano-3,4-dihydroxytetrahydrofuran-2-yl)methoxy)(phenoxy)phosphoryl)amino)propanoate at 10 mg/kg, iv administered as single bolus dose up to 2 hrs; type: ADME, organism-based, Macaca mulatta; settings: in vivo
[10] = Drug level in TERT-immortalized HMVEC treated with (2S)-2-ethylbutyl 2-((((2R,3S,4R,5R)-5-(4-aminopyrrolo[1,2-f][1,2,4]triazin-7-yl)-5-cyano-3,4-dihydroxytetrahydrofuran-2-yl)methoxy)(phenoxy)phosphorylamino)propanoate at 1 uM after 2 to 72 hrs; type: ADME, cell-based; settings: human
[11] = Drug level in human HeLa cells treated with (2S)-2-ethylbutyl 2-((((2R,3S,4R,5R)-5-(4-aminopyrrolo[1,2-f][1,2,4]triazin-7-yl)-5-cyano-3,4-dihydroxytetrahydrofuran-2-yl)methoxy)(phenoxy)phosphorylamino)propanoate at 1 uM after 2 to 72 hrs; type: ADME, cell-based
Macrophage = experiment: Drug level in human macrophages treated with (2S)-2-ethylbutyl 2-((((2R,3S,4R,5R)-5-(4-aminopyrrolo[1,2-f][1,2,4]triazin-7-yl)-5-cyano-3,4-dihydroxytetrahydrofuran-2-yl)methoxy)(phenoxy)phosphorylamino)propanoate at 1 uM after 2 to 72 hrs; type: ADME, cell-based
[12] = Lipophilicity, log D of the compound after 30 mins by HPLC/UV method; type: physicochemical; settings: 0.5 h
Ebolavirus [13] = experiment: Antiviral activity against Ebolavirus Kikwit infected in human HeLa cells assessed as reduction in viral glycoprotein levels preincubated with cells for 2 hrs followed by viral infection measured after 48 hrs by immunostaining based assay; type: functional, cell-based; settings: hela
Ebolavirus [14] = experiment: Antiviral activity against GFP-fused Ebolavirus infected in TERT-immortalized HMVEC assessed as reduction in viral replication preincubated with cells followed by viral infection measured after 3 to 4 days by fluorescence assay; type: functional
Human orthopneumovirus = experiment: Antiviral activity against Respiratory syncytial virus A2 infected in human Hep2 cells assessed as reduction of virus-induced cytopathic effect after 4 days by Cell-Titer Glo assay; type: functional, cell-based
Hepatitis C virus = experiment: Antiviral activity against Hepatitis C virus genotype 1b infected in human HuH7 cells preincubated with cells for 3 days followed by viral infection by luciferase assay; type: functional, cell-based, Hepacivirus hominis
HEp-2 = experiment: Cytotoxicity against human Hep2 cells assessed as reduction in cell viability after 4 to 5 days by Cell-Titer Glo assay; type: cell-based; settings: hep-2
MT4 = experiment: Cytotoxicity against human MT4 cells assessed as reduction in cell viability after 4 to 5 days by Cell-Titer Glo assay; type: cell-based; settings: mt4
Ebolavirus [15] = experiment: Antiviral activity against Ebolavirus Kikwit infected in human macrophages preincubated with cells for 2 hrs followed by viral infection measured after 48 hrs; type: functional
Plasma [16] = experiment: Half life in human plasma at 2 uM by LC/MS/MS analysis; type: ADME, cell-free; settings: 2 µM
Plasma [17] = experiment: Prodrug conversion in rhesus monkey plasma assessed as (2R,3R,4S,5R)-2-(4-aminopyrrolo[1,2-f][1,2,4]triazin-7-yl)-3,4-dihydroxy-5-(hydroxymethyl)tetrahydrofuran-2-carbonitrile formation at 10 mg/kg, iv administered as single bolus dose; type: ADME, organism-based, Macaca mulatta; settings: in vivo
Summary of the method: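 Rhesus monkeys received a single 10 mg/kg iv slow bolus. Plasma was sampled over time, and the prodrug and the parent nucleoside formed from it were both quantified to give a concentration–time profile. Values are mean ± SD, n = 3 per time point.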

PBMC [18] = experiment: Drug metabolism in rhesus monkey PBMC assessed as ((2R,3S,4R,5R)-5-(4-aminopyrrolo[1,2-f][1,2,4]triazin-7-yl)-5-cyano-3,4-dihydroxytetrahydrofuran-2-yl)methyl tetrahydrogen triphosphate levels at 10 mg/kg, iv administered as single bolus dose up to 2 hrs; type: ADME, organism-based, Macaca mulatta; settings: in vivo
Summary of the method: (§1)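 Rhesus monkeys received a single 10 mg/kg iv slow bolus. The active triphosphate metabolite was measured inside PBMCs over time to build a concentration–time profile. Values are mean ± SD, n = 3 per time point.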

PBMC [19] = experiment: Time at which plasma concentration greater than in vitro EBOV antiviral IC50 in rhesus monkey PBMC assessed as ((2R,3S,4R,5R)-5-(4-aminopyrrolo[1,2-f][1,2,4]triazin-7-yl)-5-cyano-3,4-dihydroxytetrahydrofuran-2-yl)methyl tetrahydrogen triphosphate levels at 10 mg/kg, iv administered as single bolus; type: ADME, organism-based, Macaca mulatta; settings: in vivo; summary of the method: as §1
Ebolavirus [20] = experiment: Antiviral activity against Ebolavirus infected in rhesus monkey assessed as survival rate at 3 mg/kg, iv qd administered continuously starting from day 3 post infection for 12 days measured on day 28 (reference value: 33%); type: functional; settings: Orthoebolavirus, in Macaca mulatta
Ebolavirus [21] = experiment: Antiviral activity against Ebolavirus infected in rhesus monkey assessed as viral RNA copies at 10 mg/kg, iv administered daily administered daily starting from day 3 post infection measured on day 5 and 7 (reference value: 10^9 copies/ml); type: functional
[22] = Drug uptake in cynomolgus monkey testes at 10 mg/kg, iv at 4 hrs post dose; type: ADME, organism-based, Macaca fascicularis, Testis; settings: in vivo
[23] = Drug uptake in cynomolgus monkey epididymis at 10 mg/kg, iv at 4 hrs post dose; type: ADME, organism-based, Macaca fascicularis; settings: in vivo
Plasma [24] = experiment: Drug uptake in cynomolgus monkey plasma at 10 mg/kg, iv at 4 hrs post dose; type: ADME, organism-based, Macaca fascicularis; settings: in vivo
[25] = Drug metabolism in cynomolgus monkey testes at 10 mg/kg, iv after 168 hrs post dose; type: ADME, organism-based, Macaca fascicularis, Testis; settings: in vivo
Brain [26] = experiment: Drug uptake in cynomolgus monkey brain at 10 mg/kg, iv at 4 hrs post dose; type: ADME, organism-based, Macaca fascicularis; settings: in vivo
Brain [27] = experiment: Drug uptake in cynomolgus monkey brain at 10 mg/kg, iv at 168 hrs post dose; type: ADME, organism-based, Macaca fascicularis; settings: in vivo
Homo sapiens [28] = experiment: Toxicity in iv dosed phase-1 acute meningoencephalytis patient administered as single dose; type: organism-based; settings: in vivo
Homo sapiens [29] = experiment: Toxicity in phase-1 acute meningoencephalytis patient at 150 mg, iv qd administered daily for 2 days followed by 225 mg for 14 days; type: organism-based; settings: in vivo
Ebolavirus [30] = experiment: Antiviral activity against Ebolavirus infected in rhesus monkey assessed as survival rate at 10 mg/kg, iv administered daily starting from day 3 post infection for 12 days relative to control; type: functional; settings: Orthoebolavirus, in Macaca mulatta

T1 sequence (O00411 whole entry): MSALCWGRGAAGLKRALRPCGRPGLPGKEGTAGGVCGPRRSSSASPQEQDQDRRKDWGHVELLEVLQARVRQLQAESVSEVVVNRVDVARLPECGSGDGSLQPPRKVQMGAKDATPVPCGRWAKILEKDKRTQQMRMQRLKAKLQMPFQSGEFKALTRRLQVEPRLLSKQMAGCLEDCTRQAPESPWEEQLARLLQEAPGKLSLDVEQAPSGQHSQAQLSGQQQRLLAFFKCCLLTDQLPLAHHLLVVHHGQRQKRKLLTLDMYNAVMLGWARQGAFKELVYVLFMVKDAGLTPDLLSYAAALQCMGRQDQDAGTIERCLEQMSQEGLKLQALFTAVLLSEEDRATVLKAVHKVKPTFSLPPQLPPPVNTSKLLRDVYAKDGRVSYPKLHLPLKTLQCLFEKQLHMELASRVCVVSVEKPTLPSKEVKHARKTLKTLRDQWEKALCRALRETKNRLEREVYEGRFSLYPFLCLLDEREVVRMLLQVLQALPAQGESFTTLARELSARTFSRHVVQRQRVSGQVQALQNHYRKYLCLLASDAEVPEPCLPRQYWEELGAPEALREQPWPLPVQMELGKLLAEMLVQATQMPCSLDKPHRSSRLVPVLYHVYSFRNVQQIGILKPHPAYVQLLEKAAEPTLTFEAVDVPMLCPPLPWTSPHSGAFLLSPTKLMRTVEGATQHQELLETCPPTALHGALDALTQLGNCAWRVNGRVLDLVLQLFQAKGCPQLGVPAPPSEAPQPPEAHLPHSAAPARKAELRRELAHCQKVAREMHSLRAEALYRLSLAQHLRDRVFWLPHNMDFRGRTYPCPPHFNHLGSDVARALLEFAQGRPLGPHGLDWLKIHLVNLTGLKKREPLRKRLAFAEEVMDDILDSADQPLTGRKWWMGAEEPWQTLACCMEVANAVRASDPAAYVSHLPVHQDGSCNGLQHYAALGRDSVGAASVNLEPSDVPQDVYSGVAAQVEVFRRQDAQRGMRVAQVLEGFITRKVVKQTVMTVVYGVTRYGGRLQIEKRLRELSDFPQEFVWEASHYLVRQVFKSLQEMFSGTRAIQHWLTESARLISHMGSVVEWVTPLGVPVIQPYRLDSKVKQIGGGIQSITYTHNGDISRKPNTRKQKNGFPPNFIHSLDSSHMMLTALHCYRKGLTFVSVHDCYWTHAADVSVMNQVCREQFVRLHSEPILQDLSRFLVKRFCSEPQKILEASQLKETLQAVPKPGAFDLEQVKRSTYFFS

N#C[C@@]1(c2ccc3c(N)ncnn23)O[C@H](COP(=O)(O)OP(=O)(O)OP(=O)(O)O)[C@@H](O)[C@H]1O [RDV-TP]
IC50 [1]: 1100 nM
IC50 [2]: 5000 nM
IC50 [3]: > 200000 nM
IC50 [4]: > 200000 nM
IC50 [5]: > 200000 nM
IC50 (DNA polymerase beta): > 200000 nM
IC50 [6]: > 200000 nM
Activity [7]: 6%
Activity [8]: 0%
Drug metabolism (PBMC [9]): Metabolite_Detected
Drug metabolism [10]: Metabolite_Detected
Drug metabolism [11]: Metabolite_Detected
Drug metabolism (Macrophage): Metabolite_Detected

CCC(CC)COC(=O)[C@H](C)N[P@](=O)(OC[C@H]1O[C@@](C#N)(c2ccc3c(N)ncnn23)[C@H](O)[C@@H]1O)Oc1ccccc1
logD [12]: 2.1
EC50 (Ebolavirus [13]): 100 nM
EC50 (Ebolavirus [14]): 53 nM
EC50 (Human orthopneumovirus): 15 nM
EC50 (Hepatitis C virus): 57 nM
CC50 (HEp-2): 6100 nM
CC50 (MT4): 1700 nM
EC50 (Ebolavirus [15]): 86 nM
t1/2 (Plasma [16]): 1.15 h
Drug metabolism (Plasma [17]): Metabolite_Detected
Drug metabolism (PBMC [18]): Metabolite_Detected
Time (PBMC [19]): 24 h
survival at 3 mg/kg (Ebolavirus [20]): 66%
Activity (Ebolavirus [21]): <80000 mL⁻¹
Drug uptake [22]: Active
Drug uptake [23]: Active
Drug uptake (Plasma [24]): Active
Drug uptake [25]: Metabolite_Detected
Drug uptake (Brain [26]): Not Active
Drug uptake (Brain [27]): Active
Activity (Homo sapiens [28]): Non-Toxic
Activity (Homo sapiens [29]): Non-Toxic
survival at 10 mg/kg (Ebolavirus [30]): 100%
